Active and inactive are the calls of the source. No cut-off for these calls is given here.
What was measured:
DG-75 [1] = test: Induction of apoptosis in human DG75 cells at 50 uM after 72 hrs by annexin V-propidium iodide staining-based FACS analysis; format: functional
[2] = Induction of apoptosis in human MUTU-I cells at 50 uM after 24 hrs by annexin V-propidium iodide staining-based FACS analysis; format: functional
PBMC [3] = test: Cytotoxicity against human PBMC at 10 uM after 24 hrs by alamar blue assay; format: cell-based
How it was run: (§1)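 PBMCs from a healthy donor, separated on Ficoll and resuspended in IMDM with FCS and penicillin/streptomycin. Seeded at 1–5 × 10⁴ cells/200 µl and treated 24 h. Alamar Blue added, fluorescence read at ex 544/em 590 nm, background subtracted, untreated cells = 100% viability. Mean + S.E.M.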

SH-SY5Y = test: Cytotoxicity against human SH-SY5Y cells after 48 hrs by neutral red assay; format: functional, cell-based
[4] = molecular target: Sodium-dependent serotonin transporter (Rattus norvegicus, UniProt P31652); test: Inhibition of [3H]5-HT reuptake at rat SERT expressed in HEK293 cells after 2 mins by liquid scintillation counting; format: cell-based
Sequence of Sodium-dependent serotonin transporter (Rattus norvegicus, UniProt P31652) (P31652 whole entry): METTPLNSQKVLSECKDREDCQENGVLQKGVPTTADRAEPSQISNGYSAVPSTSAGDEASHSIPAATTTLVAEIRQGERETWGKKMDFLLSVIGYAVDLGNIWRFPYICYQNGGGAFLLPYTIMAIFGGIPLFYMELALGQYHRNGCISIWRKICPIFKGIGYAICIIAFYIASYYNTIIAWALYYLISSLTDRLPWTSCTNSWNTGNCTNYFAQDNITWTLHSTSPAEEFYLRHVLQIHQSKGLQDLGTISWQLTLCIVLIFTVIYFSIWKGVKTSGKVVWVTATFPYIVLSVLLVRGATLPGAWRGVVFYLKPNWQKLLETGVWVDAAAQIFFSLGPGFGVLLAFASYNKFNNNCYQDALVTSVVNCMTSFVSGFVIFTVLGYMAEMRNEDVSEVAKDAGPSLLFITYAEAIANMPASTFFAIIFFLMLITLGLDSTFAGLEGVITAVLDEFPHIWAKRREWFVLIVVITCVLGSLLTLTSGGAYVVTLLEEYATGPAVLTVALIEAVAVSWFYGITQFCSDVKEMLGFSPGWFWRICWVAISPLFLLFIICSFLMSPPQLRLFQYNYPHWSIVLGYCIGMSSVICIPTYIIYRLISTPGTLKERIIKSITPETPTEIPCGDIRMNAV

HL-60 [5] = test: Induction of apoptosis in human HL60 cells after 24 hrs by annexin V-propidium iodide staining-based FACS analysis; format: functional, cell-based; conditions: HL-60, 24 h
HEK293 [6] = test: Cytotoxicity against human HEK293 cells after 48 hrs by neutral red assay; format: cell-based; conditions: HEK293, 48 h
How it was run: (§2)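 Neutral Red uptake: 5 × 10⁴ cells/well grown 24–36 h to sub-confluence, then treated 48 h. Cells incubated 3 ± 1 h with NR dye, washed and solubilised in 50% ethanol–1% acetic acid, and absorbance read at 540 nm (690 nm background). Viability given as % of vehicle-treated cells. pEC50 obtained by sigmoidal regression (Hill slope 1) using 4 concentrations in triplicate on two independent days. SERT-line values compared with parental HEK293 by two-way ANOVA with Bonferroni test. Sodium azide 30 mM and Triton-X 2% as positive controls.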

DG-75 [7] = test: Induction of apoptosis in human DG75 cells after 72 hrs by annexin V-propidium iodide staining-based FACS analysis; format: functional, cell-based; conditions: DG-75, 72 h
PBMC [8] = test: Cytotoxicity against human PBMC at 50 uM after 24 hrs by alamar blue assay; format: cell-based; how it was run: as §1
[9] = Induction of apoptosis in human MUTU-I cells after 24 hrs by annexin V-propidium iodide staining-based FACS analysis; format: functional, cell-based
HL-60 [10] = test: Induction of apoptosis in human HL60 cells at 50 uM after 24 hrs by annexin V-propidium iodide staining-based FACS analysis; format: functional
[11] = molecular target: Sodium-dependent serotonin transporter (Rattus norvegicus) (UniProt P31652); test: Inhibition of [3H]5-HT reuptake at rat SERT expressed in HEK293 cells at 100 uM after 2 mins by liquid scintillation counting; format: cell-based
Sequence of Sodium-dependent serotonin transporter (Rattus norvegicus) (P31652 whole entry): as above

[12] = molecular target: Sodium-dependent dopamine transporter (Homo sapiens, UniProt Q01959); test: Inhibition of human dopamine transporter
Sequence of Sodium-dependent dopamine transporter (Q01959 whole entry): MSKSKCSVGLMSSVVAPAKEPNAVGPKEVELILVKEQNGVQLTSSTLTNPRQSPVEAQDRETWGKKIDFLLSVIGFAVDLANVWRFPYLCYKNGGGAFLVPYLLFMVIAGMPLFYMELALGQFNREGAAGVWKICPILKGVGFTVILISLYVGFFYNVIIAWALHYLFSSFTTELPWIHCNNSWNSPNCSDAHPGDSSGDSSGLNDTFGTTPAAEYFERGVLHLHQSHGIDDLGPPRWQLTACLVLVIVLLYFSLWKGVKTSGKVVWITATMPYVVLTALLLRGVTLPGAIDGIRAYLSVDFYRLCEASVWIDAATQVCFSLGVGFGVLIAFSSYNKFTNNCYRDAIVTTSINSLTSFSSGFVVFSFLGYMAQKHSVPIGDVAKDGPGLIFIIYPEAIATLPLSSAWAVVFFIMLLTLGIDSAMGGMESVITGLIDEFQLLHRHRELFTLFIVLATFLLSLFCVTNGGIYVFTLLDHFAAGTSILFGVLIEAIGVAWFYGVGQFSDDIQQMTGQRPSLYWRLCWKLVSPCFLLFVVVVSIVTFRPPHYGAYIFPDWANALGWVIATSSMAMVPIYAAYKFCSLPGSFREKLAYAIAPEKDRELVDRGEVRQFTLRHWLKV

[13] = molecular target: Sodium-dependent noradrenaline transporter (Homo sapiens, UniProt P23975); test: Inhibition of human noradrenaline transporter
Sequence of Sodium-dependent noradrenaline transporter (P23975 whole entry): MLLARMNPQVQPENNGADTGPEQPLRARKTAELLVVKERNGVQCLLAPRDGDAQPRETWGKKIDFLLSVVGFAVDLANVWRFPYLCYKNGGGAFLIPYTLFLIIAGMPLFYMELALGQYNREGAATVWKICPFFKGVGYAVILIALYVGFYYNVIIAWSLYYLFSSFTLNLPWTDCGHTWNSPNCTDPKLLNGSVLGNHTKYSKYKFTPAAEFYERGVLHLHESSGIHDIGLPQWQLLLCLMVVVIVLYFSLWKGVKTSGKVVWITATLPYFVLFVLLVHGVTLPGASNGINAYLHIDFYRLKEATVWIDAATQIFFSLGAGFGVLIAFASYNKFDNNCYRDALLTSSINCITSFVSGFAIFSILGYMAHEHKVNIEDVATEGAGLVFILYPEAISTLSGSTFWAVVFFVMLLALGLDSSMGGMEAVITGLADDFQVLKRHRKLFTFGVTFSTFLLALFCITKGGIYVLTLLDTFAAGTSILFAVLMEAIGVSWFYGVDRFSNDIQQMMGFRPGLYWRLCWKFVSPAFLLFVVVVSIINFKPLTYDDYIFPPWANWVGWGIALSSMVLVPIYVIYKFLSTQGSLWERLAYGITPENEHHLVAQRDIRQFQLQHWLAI

[14] = molecular target: Sodium-dependent serotonin transporter (Rattus norvegicus) (UniProt P31652); test: Inhibition of [3H]5-HT reuptake at rat SERT expressed in HEK293 cells at 1 uM after 2 mins by liquid scintillation counting; format: cell-based
HEK293 [15] = test: Cytotoxicity against human HEK293 cells at 1 uM after 48 hrs by neutral red assay; format: cell-based; conditions: hek293, 48 h; how it was run: as §2
[16] = molecular target: T1, Sodium-dependent serotonin transporter (Homo sapiens, UniProt P31645); test: Inhibition of [3H]5-HT uptake at human SERT expressed in HEK293 cells after 10 mins by scintillation counting; format: cell-based
Target sequence in this assay (P31645 whole entry): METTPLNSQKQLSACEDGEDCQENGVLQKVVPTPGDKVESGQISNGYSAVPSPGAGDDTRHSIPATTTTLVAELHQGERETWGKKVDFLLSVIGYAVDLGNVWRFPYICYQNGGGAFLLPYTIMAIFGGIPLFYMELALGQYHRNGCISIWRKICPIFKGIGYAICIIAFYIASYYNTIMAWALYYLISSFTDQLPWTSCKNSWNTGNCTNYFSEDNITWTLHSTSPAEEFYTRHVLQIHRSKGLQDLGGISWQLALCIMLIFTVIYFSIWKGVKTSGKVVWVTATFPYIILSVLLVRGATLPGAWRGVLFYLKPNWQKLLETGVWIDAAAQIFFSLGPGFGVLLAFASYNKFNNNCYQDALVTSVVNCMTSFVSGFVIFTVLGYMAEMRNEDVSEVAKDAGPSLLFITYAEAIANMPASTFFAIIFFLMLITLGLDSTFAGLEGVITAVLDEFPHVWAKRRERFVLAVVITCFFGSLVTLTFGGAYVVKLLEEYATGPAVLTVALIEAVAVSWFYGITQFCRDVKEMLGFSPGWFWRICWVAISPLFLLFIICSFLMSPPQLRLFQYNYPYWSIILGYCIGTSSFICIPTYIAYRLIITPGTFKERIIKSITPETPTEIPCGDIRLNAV

[17] = molecular target: T1, Sodium-dependent serotonin transporter; test: Induction of human SERT-dependent cytotoxicity in SERT expressing HEK293 cells at 1 uM after 48 hrs by neutral red assay; format: cell-based; how it was run: as §2
Target sequence in this assay (P31645 whole entry, looked up): as the sequence (P31645 whole entry) above

[18] = molecular target: T1, Sodium-dependent serotonin transporter; test: Inhibition of [3H]5-HT uptake at SERT
Target sequence in this assay (P31645 whole entry): as above

Rattus norvegicus [19] = species on record: Rattus norvegicus; test: Selectivity ratio of IC50 for DAT in rat brain synaptosome to IC50 for SERT in rat brain synaptosome; format: tissue-based
Rattus norvegicus [20] = species on record: Rattus norvegicus; test: Selectivity ratio of IC50 for NET in rat brain synaptosome to IC50 for SERT in rat brain synaptosome; format: tissue-based

SMILES	EC50 (SH-SY5Y; read-out: pEC50 (converted))	IC50 [4]	EC50 (HEK293 [6]; read-out: pEC50 (converted))	further results
CCC(N)c1ccc(SC)cc1 (centres undefined)	19.5 µM	> 25 µM	3.16 µM	Activity (DG-75 [1]): 40%; Activity [2]: 40%; Activity (PBMC [3]): Non-toxic; EC50 (HL-60 [5]): 29.5 µM; EC50 (DG-75 [7]): 33.8 µM; Activity (PBMC [8]): Non-toxic; EC50 [9]: 21 µM; Activity (HL-60 [10]): 40%
CCSc1ccc(CC(C)NC)cc1 (centres undefined)	282 µM	0.724 µM	7.59 µM	
CC(N)Cc1ccc(SC(C)(C)C)cc1 (centres undefined)	20.4 µM		7.24 µM	EC50 (SH-SY5Y; read-out: EC50): 1 µM; inhibition [11]: 100%
CCC(Cc1ccc(SC)cc1)NC(C)C (centres undefined)	339 µM	1.94 µM	17.4 µM	
CON(C)C(C)Cc1ccc(SC)cc1 (centres undefined)	> 10000 µM	25.1 µM	525 µM	
COc1ccc(CC(C)N)cc1 (centres undefined) [PARA-METHOXYAMPHETAMINE]	> 10000 µM	0.173 µM	457 µM	
CC(N)Cc1ccc2c(c1)OCO2 (centres undefined) [TENAMFETAMINE]	> 10000 µM	0.996 µM	324 µM	IC50 [12]: 0.89 µM; IC50 [13]: 0.266 µM
CSc1ccc(CC(C)N(C)O)cc1 (centres undefined)	229 µM	1.87 µM	24 µM	
CCSc1ccc(CC(CC)NC)cc1 (centres undefined)				inhibition [14]: 26%; EC50 (HEK293 [6]; read-out: EC50): > 100 µM
CSc1ccc(CC(C)N)cc1 (centres undefined) [4-METHYLTHIOAMPHETAMINE]	608 µM	0.207 µM	18.6 µM	Activity (HEK293 [15]): Toxic; Ki [16]: 0.45 µM; EC50 (SH-SY5Y; read-out: EC50): 1 µM; Activity [17]: Active; IC50 [12]: 3.07 µM; IC50 [13]: 2.38 µM; IC50 [18]: 0.074 µM; Ratio IC50 (Rattus norvegicus [19]): 3070; Ratio IC50 (Rattus norvegicus [20]): 2370
CCSc1ccc(CC(C)NO)cc1 (centres undefined)	708 µM	0.625 µM	32.4 µM	
CNC(C)Cc1ccc2c(c1)OCO2 (centres undefined) [MIDOMAFETAMINE]	> 10000 µM	1.06 µM	245 µM	IC50 [12]: 1.44 µM; IC50 [13]: 0.405 µM; IC50 [18]: 0.425 µM
C#CCNC(CC)Cc1ccc(SC)cc1 (centres undefined)	394 µM	0.399 µM	20.4 µM	
CCSc1ccc(CC(CC)N(C)O)cc1 (centres undefined)	209 µM	2 µM	51.3 µM	
CCSc1ccc(CC(C)N(C)O)cc1 (centres undefined)	43.7 µM	1.57 µM	12.3 µM	
CCNC(CC)Cc1ccc(SCC)cc1 (centres undefined)	245 µM	1.8 µM	251 µM	
CCNC(C)Cc1ccc(SC)cc1 (centres undefined)	1860 µM	0.963 µM	16.2 µM	
CSc1ccc(CC(C)NO)cc1 (centres undefined)	575 µM	0.436 µM	38 µM	
CCC(N)Cc1ccc(SC)cc1 (centres undefined)	437 µM	0.611 µM	14.8 µM	
CCC(Cc1ccc(SC)cc1)NO (centres undefined)	31.6 µM	0.598 µM	8.51 µM	
CCSc1ccc(CC(C)N)cc1 (centres undefined)	64.6 µM	1.4 µM	15.1 µM	EC50 (SH-SY5Y; read-out: EC50): 1 µM
CCNC(CC)Cc1ccc(SC)cc1 (centres undefined)	151 µM	0.823 µM	10 µM	
